Screening results from PubChem BioAssay.
ATG4B inhibitor: inhibitors of human ATG4B cysteine protease | actives 0.51% (n = 340,000) | Q9Y4P1 | inhibition, % at 8.33 µM | AID 504462 | ATG4B cleavage of LC3-PLA2, NBD-HPC fluorescence, 1 h; in the data active = inhibition above about 40%
Target sequence (Q9Y4P1 whole entry, looked up): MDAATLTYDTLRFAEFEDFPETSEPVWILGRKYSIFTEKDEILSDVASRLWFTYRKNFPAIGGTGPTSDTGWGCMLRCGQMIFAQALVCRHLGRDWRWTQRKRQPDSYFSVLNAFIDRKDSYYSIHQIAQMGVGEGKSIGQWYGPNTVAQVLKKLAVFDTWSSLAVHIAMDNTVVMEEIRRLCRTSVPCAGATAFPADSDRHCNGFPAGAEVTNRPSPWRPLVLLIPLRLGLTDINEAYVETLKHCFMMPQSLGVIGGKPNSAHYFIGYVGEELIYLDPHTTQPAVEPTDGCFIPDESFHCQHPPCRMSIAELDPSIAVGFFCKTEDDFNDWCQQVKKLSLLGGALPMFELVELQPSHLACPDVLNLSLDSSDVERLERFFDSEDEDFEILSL
MPTP inh: inhibitors of mitochondrial permeability transition pore. isolated mouse mitochondria, Ca2+ swelling absorbance, 30 min. inhibition, % at 10 µM. actives 1.4% (n = 360,000). AID 602449;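 active = inhibition of 50% or more, scaled per plate between neutral and stimulator controls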
MT1-MMP act inh: MT1-MMP (human) activation inhibition. P50281. HT1080 RFP-PRO-GFP cells, GFP/RFP ratio fluorescence, overnight; percent of plate control window, DMSO zero. GFP/RFP ratio change, % at 20 µM. actives 0.061% (n = 360,000);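 active = GFP/RFP ratio change of at least 30% with cell ATP level not reduced by more than half and red fluorescence within 50% of control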
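Assay system: HT1080 cells carrying an RFP-PRO-GFP reporter | Dosing: Single dose of 20 µM compound, 1% DMSO final | Incubation: Cells overnight before dosing, compound overnight, 37 °C, 5% CO2 | Evaluation: GFP/RFP fluorescence ratio | Control set: DMSO and RFP-L50D-GFP cell wells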
SKN-1 block: C. elegans SKN-1 inhibition | C. elegans VP596 Pgst-4::GFP/RFP ratio, acrylamide-induced, 24 h | inhibition, % at 21.8 µM | actives 0.49% (n = 360,000) | AID 624304;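 active = interference check ratio from 0.5 to 1.5 plus GFP to RFP signal ratio inhibition reaching or exceeding a fixed threshold, cut at about 30% in these data, passing the limit was not always enough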
MT1-MMP act val: blocks activation of human MT1-MMP in validation testing | shares compounds with MT1-MMP act inh | HT1080 RFP-PRO-GFP cells, GFP and RFP fluorescence ratio, overnight | inhibition, % at 20 µM | actives 10% (n = 200);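 active = inhibition of at least 50% in the primary cell screen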
Large screens that a line does not name were inactive (follow-up assays come after a bar, where shown). In the library only some 2.3% were active in any assay of this set; here they are far more common.

Nc1nc(-c2ccccc2)c(N=Nc2cccc3ccccc23)s1	MT1-MMP act inh 34 | MT1-MMP act val inactive
Oc1ccc(N=Nc2c(O)ccc3ccccc23)cc1	MT1-MMP act inh 73 | MT1-MMP act val inactive
COC(=O)C1=C(C(=O)OC)SC(=C2C(=S)C(C)(C)N(C(=O)C(C)C)c3ccccc32)S1	MT1-MMP act inh 31 | MT1-MMP act val inactive
Cc1ccc(-n2nnnc2-c2cnc(N3CCCC3)nc2C(F)(F)F)cc1	none
Cc1cn([C@H]2C[C@H](O)[C@@H](/C=C/C(=O)NCc3ccco3)O2)c(=O)[nH]c1=O	none (no result: ATG4B inhibitor)
CCOc1cc(C(=O)N[C@@H](C)C(=O)N2CCC3(CC2)NCCc2[nH]cnc23)cc(OCC)c1OCC	none
CCN(CC)CCN1CCN(c2cncc(-c3ccc4ccccc4c3)n2)CC1	none (no result: ATG4B inhibitor)
Cc1ccc(N=C2NC(=O)/C(=C\c3cccs3)S2)cc1C	none
Cc1cc2cc(CNS(=O)(=O)c3ccc4ccccc4c3)ccc2n1C	MT1-MMP act inh 45 | MT1-MMP act val inactive
Cc1ccc(/C=C/c2nnc(-c3cccs3)o2)cc1	none (no result: MT1-MMP act inh)
Cc1cccc(C(=O)NNC(=S)NC(=O)c2cccs2)c1	none
O=C(/C=C/c1ccc(O)c([N+](=O)[O-])c1)c1ccc2ccccc2c1	none
COc1ccc(Nc2ccccc2N)cc1	MT1-MMP act inh 31 | MT1-MMP act val 51
COc1cc(NC(=O)c2ccccc2)c(OC)cc1Cl	none
Cc1cccc(NC(=S)NCc2ccc3c(c2)cc(C)n3C)c1C	MT1-MMP act inh 41 | MT1-MMP act val inactive
O=C1/C(=C/N(C(=O)c2ccco2)c2ccc(Cl)cc2)Sc2ccccc21	none
CCN(CC)S(=O)(=O)c1ccc(N2CC(C(=O)NCc3ccco3)CC2=O)cc1 (stereo unspecified)	none (no result: ATG4B inhibitor)
O=c1cc2oc3cc(O)c(O)cc3c(-c3ccccc3[N+](=O)[O-])c-2cc1O	MT1-MMP act inh 41 | MT1-MMP act val 51
CC1(C(=O)NS(=O)(=O)C2CC2)CCCN(C(=O)COCc2ccccc2)C1 (stereo unspecified)	none (no result: ATG4B inhibitor)
CC/C(=N\Nc1ccc([N+](=O)[O-])cc1[N+](=O)[O-])c1ccc(O)cc1	MT1-MMP act inh 35 | MT1-MMP act val inactive
Cc1ccc(NC(=O)COc2ccccc2C(=O)Nc2ccccc2)cc1Cl	none
CCCN(CC(=O)Nc1ccccc1Br)CC(=O)Nc1ccc(F)c(F)c1F	none
O=C(CN1CCCC1)N1CCCc2c1c(=O)oc1ccc(OCc3ccccc3)cc21	MT1-MMP act inh 51 | MT1-MMP act val inactive
Cc1ccc(Cn2c(SCC(=O)N(C)C3CCS(=O)(=O)C3)nc3ccccc3c2=O)cc1 (stereo unspecified)	none
CC(=O)N/C(=C\c1ccccc1)C(=O)OC(C)C(=O)c1ccccc1 (stereo unspecified)	none
O=C(O)CC/C(=N\Nc1ccccc1[N+](=O)[O-])c1cccs1	MT1-MMP act inh 35 | MT1-MMP act val inactive
COc1ccc(/C=C/C2=CCN(Cc3ccc(OC)cc3)CC2)cc1	none
Cc1ccccc1N=C/C=C1\N(C)c2ccccc2C1(C)C	MT1-MMP act inh 56 | MT1-MMP act val inactive
CC1CCCCC1NC(=O)c1cccc(S(=O)(=O)N2CCN(Cc3ccccc3)CC2)c1 (stereo unspecified)	none
O=C(NCCc1cccc(Cl)c1)c1cccc(-n2cnnn2)c1	none
CCCc1ccc(C#N)c(SC2CC(=O)N(c3ccc(OC)cc3)C2=O)n1 (stereo unspecified)	MT1-MMP act inh 32 | MT1-MMP act val inactive
O=C(O)c1cc(N=Nc2c(O)ccc3ccccc23)cc(C(=O)O)c1	MT1-MMP act inh 33 | MT1-MMP act val inactive
Nc1nc(-c2ccccc2)c(N=Nc2ccccc2Cl)s1	MT1-MMP act inh 42, SKN-1 block 49 | MT1-MMP act val inactive
Cc1cc(N(CCO)CCO)ccc1N=Nc1cc(F)ccc1F	MT1-MMP act inh 33 | MT1-MMP act val inactive
Cc1c(C)n(C)c2ccc(C(=O)NCCc3ccco3)cc12	MT1-MMP act inh 33 | MT1-MMP act val inactive
CC(C)CSc1oc(-c2ccco2)nc1S(=O)(=O)c1ccccc1	none
Cc1ccc(S(=O)(=O)c2cc(OC(=O)c3ccco3)ccc2OC(=O)c2ccco2)cc1	none
COc1ccc(/C=N/c2oc(C)c(C)c2C#N)c(OC)c1	none
CC(=O)Nc1ccc(S(=O)(=O)NCc2ccc3[nH]c(C)cc3c2)cc1	MT1-MMP act inh 31 | MT1-MMP act val inactive
CCOCCCNS(=O)(=O)c1ccc(NC(=O)Cc2c(F)cccc2Cl)cc1	none
COc1cccc(NC(=S)NCc2ccc3c(c2)cc(C)n3C)c1	MT1-MMP act inh 38 | MT1-MMP act val inactive
CC(=O)c1cccc(S(=O)(=O)N2CCC(C(=O)NC3CCCC3)CC2)c1	MT1-MMP act inh 40 | MT1-MMP act val inactive
CC1=NN(c2ccc(F)cc2)C(=O)C1C(c1cccc(O)c1)c1c(C)[nH]n(-c2ccc(F)cc2)c1=O (stereo unspecified)	none
COCOc1ccc(/C=C/C(=O)c2c(OCOC)cc(OCOC)c(CC=C(C)C)c2O)cc1OCOC	none
Fc1ccc2nc(-c3ccccc3)ccc2c1	none (no result: ATG4B inhibitor)
COc1ccc(C(=O)c2[nH]c(N)c(C(=O)NCCc3c[nH]c4ccccc34)c2-c2ccc(Cl)c(F)c2)cc1	none (no result: ATG4B inhibitor)
CCN1/C(=C2/SC(=S)N(C)C2=O)C=Cc2cc(C)ccc21	MT1-MMP act inh 31 | MT1-MMP act val inactive
Cc1oc(-c2ccc(Cl)cc2)nc1CN1CCCC(C(=O)N2CCN(C(=O)c3ccco3)CC2)C1 (stereo unspecified)	none
CN1/C(=C\C(=S)NC(=O)c2ccc([N+](=O)[O-])cc2)C(C)(C)c2ccccc21	MT1-MMP act inh 42 | MT1-MMP act val inactive
COC(=O)CCC(=O)OC1(C)C(=O)C2=CN(CC3CC3)C(c3ccc(OC)cc3)=CC2=C(Br)C1=O (stereo unspecified)	MT1-MMP act inh 30 | MT1-MMP act val inactive
O=Nc1c(-c2c(O)[nH]c3cc(Br)ccc23)[nH]c2ccccc12	MT1-MMP act inh 77 | MT1-MMP act val 70
COc1cc(OC)cc(C(=O)Nc2ccc(-c3nc4ccccc4o3)cc2)c1	MT1-MMP act inh 31 | MT1-MMP act val inactive
COc1ccc(C(CNC(=O)c2c(C)nn(Cc3ccc(C)cc3)c2Cl)N2CCOCC2)cc1 (stereo unspecified)	MT1-MMP act inh 32 | MT1-MMP act val inactive
COc1cc(/C=C2\SC(=O)N(c3ccccc3Cl)C2=O)cc([N+](=O)[O-])c1O	MT1-MMP act inh 31 | MT1-MMP act val inactive
COC(=O)c1cccc(N/C=C(\[N+](=O)[O-])S(=O)(=O)c2ccccc2)c1	none
Cc1ccc(CN2C(=O)CSCC2(C)C(=O)NCc2ccccc2)cc1 (stereo unspecified)	none (no result: ATG4B inhibitor)
COc1cc(/C=N/c2oc(C)c(C)c2C#N)cc(Br)c1O	MT1-MMP act inh 33 | MT1-MMP act val inactive
O=c1[nH]nc(CNc2ccc(O)cc2)c2ccccc12	MT1-MMP act inh 49 | MT1-MMP act val inactive
CC(=O)NC(C)(c1ccccc1)c1nc(-c2ccc(S(C)(=O)=O)cc2)cs1 (stereo unspecified)	none (no result: ATG4B inhibitor)
CCc1cc2c(NCc3ccco3)ncnc2s1	MT1-MMP act inh 34 | MT1-MMP act val inactive
COc1cccc(C(=O)NNC2OC(CO)C(O)C2O)c1 (stereo unspecified)	none
COc1ccc(OCC(=O)NNc2c3ccccc3nc3ccccc23)cc1	MT1-MMP act inh 35 | MT1-MMP act val inactive
COc1ccc(CCNC(=O)C(=O)Nc2ccc3c(c2)OCO3)cc1OC	none
Cc1nnsc1NC(=O)OCc1ccc(Cl)cc1Cl	none
CCC(/C=C1\Oc2ccc(OC)cc2N1C)=C\c1sc2ccccc2[n+]1CCCS(=O)(=O)[O-]	MT1-MMP act inh 35 | MT1-MMP act val inactive
